Data as given in ChEMBL document CHEMBL5724801, “EUbOPEN Chemogenomics Library - Multiplex” (2024).
Values joined by “and” are separate entries in the source; they are usually repeats but may differ in a detail not shown here. Equal entries are not always repeated.

Legend:
Assay type in all cases: toxicity, cell-based
[1] = system: Fibroblast; assay: Multiplex assay against human fibroblast
Procedure, shortened: (§1)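 Cells stained live at seeding with Hoechst33342, BioTracker Green Microtubule Cytoskeleton Dye, MitoTracker Red and Annexin V Alexa Fluor 680 were imaged on a CQ1 microscope at 37°C and 5% CO2 after compound addition. Their classification by CellPathfinder machine-learning gating ran from Hoechst high-intensity objects versus normal cells, to healthy, pyknosed or fragmented nuclei among normal cells, to mitotic or apoptotic among pyknosed cells. Tubulin, mitochondrial-mass and membrane-permeability phenotypes are per cents of healthy-nucleus cells.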

[2] = system: HEK-293T; assay: Multiplex assay against HEK293T; conditions: human; procedure, shortened: as §1
[3] = system: U2OS; assay: Multiplex assay against U2OS; conditions: human; procedure, shortened: as §1
[4] = 12 h, 1 µM, compound concentration 1 uM
[5] = 12 h, 10 µM, compound concentration 10 uM
[6] = 24 h, 1 µM, compound concentration 1 uM
[7] = 24 h, 10 µM, compound concentration 10 uM
[8] = 48 h, 1 µM, compound concentration 1 uM
[9] = 48 h, 10 µM, compound concentration 10 uM

CSCC[C@H](NC=O)C(=O)N[C@@H](CC(C)C)C(=O)N[C@@H](Cc1ccccc1)C(=O)O
Population Fragmented Nuclei (%) [1, 4]: 18% and 29%
Population Healthy Nuclei (%) [1, 4]: 69% and 51%
Population Mitochondria Different-Phenotype (%) [1, 4]: 3% and 4%
Population Tubulin-Different-Phenotype (%) [1, 4]: 26% and 39%
Total Cell Count [1, 4]: 182 and 175
Population Fragmented Nuclei (%) [1, 5]: 27%
Population Healthy Nuclei (%) [1, 5]: 39%
Population Hoechst High Intensity Objects (%) [1, 5]: 38%
Population Membrane Permeable-Phenotype (%) [1, 5]: 9%
Population Mitochondria Different-Phenotype (%) [1, 5]: 5% and 3%
Population Normal (%) [1, 5]: 61%
Population Tubulin-Different-Phenotype (%) [1, 5]: 24% and 35%
Total Cell Count [1, 5]: 112 and 315
Population Fragmented Nuclei (%) [1, 6]: 35%
Population Healthy Nuclei (%) [1, 6]: 73% and 46%
Population Hoechst High Intensity Objects (%) [1, 6]: 7%
Population Mitochondria Different-Phenotype (%) [1, 6]: 4% and 9%
Population Normal (%) [1, 6]: 92%
Population Tubulin-Different-Phenotype (%) [1, 6]: 18% and 43%
Total Cell Count [1, 6]: 173 and 179
Population Fragmented Nuclei (%) [1, 7]: 19%
Population Healthy Nuclei (%) [1, 7]: 38%
Population Hoechst High Intensity Objects (%) [1, 7]: 32%
Population Membrane Permeable-Phenotype (%) [1, 7]: 3%
Population Mitochondria Different-Phenotype (%) [1, 7]: 7% and 10%
Population Normal (%) [1, 7]: 67%
Population Tubulin-Different-Phenotype (%) [1, 7]: 25% and 47%
Total Cell Count [1, 7]: 107 and 230
Population Fragmented Nuclei (%) [1, 8]: 16% and 36%
Population Healthy Nuclei (%) [1, 8]: 69% and 47%
Population Mitochondria Different-Phenotype (%) [1, 8]: 1% and 8%
Population Tubulin-Different-Phenotype (%) [1, 8]: 21% and 54%
Total Cell Count [1, 8]: 184 and 174
Population Fragmented Nuclei (%) [1, 9]: 18%
Population Healthy Nuclei (%) [1, 9]: 44%
Population Hoechst High Intensity Objects (%) [1, 9]: 29%
Population Membrane Permeable-Phenotype (%) [1, 9]: 4%
Population Mitochondria Different-Phenotype (%) [1, 9]: 4% and 1%
Population Normal (%) [1, 9]: 70%
Population Tubulin-Different-Phenotype (%) [1, 9]: 24% and 47%
Total Cell Count [1, 9]: 110 and 231
Population Apoptotic (%) [2, 4]: 28%
Population Mitochondria Different-Phenotype (%) [2, 4]: 47% and 57%
Population Mitotic Cells (%) [2, 4]: 71%
Population Tubulin-Different-Phenotype (%) [2, 4]: 23% and 16%
Total Cell Count [2, 4]: 466 and 437
Population Apoptotic (%) [2, 5]: 54%
Population Mitochondria Different-Phenotype (%) [2, 5]: 52% and 64%
Population Mitotic Cells (%) [2, 5]: 45%
Population Tubulin-Different-Phenotype (%) [2, 5]: 37% and 31%
Total Cell Count [2, 5]: 366 and 375
Population Apoptotic (%) [2, 6]: 21%
Population Mitochondria Different-Phenotype (%) [2, 6]: 21% and 37%
Population Mitotic Cells (%) [2, 6]: 78%
Population Tubulin-Different-Phenotype (%) [2, 6]: 14% and 12%
Total Cell Count [2, 6]: 679 and 550
Population Apoptotic (%) [2, 7]: 25% and 36%
Population Mitochondria Different-Phenotype (%) [2, 7]: 38% and 53%
Population Mitotic Cells (%) [2, 7]: 75% and 64%
Population Tubulin-Different-Phenotype (%) [2, 7]: 25% and 22%
Total Cell Count [2, 7]: 479 and 490
Population Apoptotic (%) [2, 8]: 29% and 20%
Population Mitochondria Different-Phenotype (%) [2, 8]: 12% and 17%
Population Mitotic Cells (%) [2, 8]: 79%
Population Tubulin-Different-Phenotype (%) [2, 8]: 12%
Total Cell Count [2, 8]: 1154 and 838
Population Apoptotic (%) [2, 9]: 28% and 36%
Population Mitochondria Different-Phenotype (%) [2, 9]: 24% and 28%
Population Mitotic Cells (%) [2, 9]: 71% and 63%
Population Tubulin-Different-Phenotype (%) [2, 9]: 12% and 14%
Total Cell Count [2, 9]: 704 and 674
Population Apoptotic (%) [3, 4]: 73% and 100%
Population Fragmented Nuclei (%) [3, 4]: 29% and 17%
Population Healthy Nuclei (%) [3, 4]: 75%
Population Mitochondria Different-Phenotype (%) [3, 4]: 4% and 3%
Total Cell Count [3, 4]: 254 and 135
Population Apoptotic (%) [3, 5]: 69% and 90%
Population Fragmented Nuclei (%) [3, 5]: 23% and 16%
Population Healthy Nuclei (%) [3, 5]: 70% and 74%
Population Membrane Permeable-Phenotype (%) [3, 5]: 4%
Population Mitochondria Different-Phenotype (%) [3, 5]: 1% and 2%
Population Mitotic Cells (%) [3, 5]: 30%
Total Cell Count [3, 5]: 202 and 123
Population Apoptotic (%) [3, 6]: 91% and 90%
Population Fragmented Nuclei (%) [3, 6]: 24% and 17%
Population Healthy Nuclei (%) [3, 6]: 75%
Population Mitochondria Different-Phenotype (%) [3, 6]: 3% and 0%
Population Mitotic Cells (%) [3, 6]: 8%
Total Cell Count [3, 6]: 288 and 147
Population Apoptotic (%) [3, 7]: 76% and 100%
Population Fragmented Nuclei (%) [3, 7]: 23% and 19%
Population Healthy Nuclei (%) [3, 7]: 68% and 70%
Population Membrane Permeable-Phenotype (%) [3, 7]: 8%
Population Mitochondria Different-Phenotype (%) [3, 7]: 1% and 2%
Population Mitotic Cells (%) [3, 7]: 23% and 0%
Total Cell Count [3, 7]: 247 and 147
Population Fragmented Nuclei (%) [3, 8]: 16% and 18%
Population Healthy Nuclei (%) [3, 8]: 75% and 68%
Population Membrane Permeable-Phenotype (%) [3, 8]: 4%
Population Mitochondria Different-Phenotype (%) [3, 8]: 3% and 1%
Total Cell Count [3, 8]: 411 and 202
Population Apoptotic (%) [3, 9]: 90% and 100%
Population Fragmented Nuclei (%) [3, 9]: 20% and 53%
Population Healthy Nuclei (%) [3, 9]: 70% and 25%
Population Mitotic Cells (%) [3, 9]: 9% and 0%
